The list is not random: actives were taken first. Their share in the collection is about 2.5%.
SENP7 inh: blocks the human protease SENP7; Q9BQF6; 330,000 compounds, 1.5% hits; recombinant SENP7, Z-RLRGG-aminoluciferin luminescence, 40 min; AID 434973; inhibition, % at 5 µM;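 active = inhibition above about 50% at the single test dose, limit read from the data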;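 also: plate controls were DMSO with enzyme for no effect and no enzyme buffer wells for full effect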
SENP6 inh: inhibitors of human SENP6 protease; Q9GZR1; Recombinant SENP6 catalytic domain, aminoluciferin luminescence; inhibition, % at 10 µM; 330,000 compounds, 1.8% hits;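 active = inhibition above about 50% at the single tested dose, limit read from the data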;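 also: plate controls were DMSO wells with enzyme for no effect and DMSO wells lacking enzyme for full effect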
Target sequence (Q9GZR1 628-1112 limits assumed): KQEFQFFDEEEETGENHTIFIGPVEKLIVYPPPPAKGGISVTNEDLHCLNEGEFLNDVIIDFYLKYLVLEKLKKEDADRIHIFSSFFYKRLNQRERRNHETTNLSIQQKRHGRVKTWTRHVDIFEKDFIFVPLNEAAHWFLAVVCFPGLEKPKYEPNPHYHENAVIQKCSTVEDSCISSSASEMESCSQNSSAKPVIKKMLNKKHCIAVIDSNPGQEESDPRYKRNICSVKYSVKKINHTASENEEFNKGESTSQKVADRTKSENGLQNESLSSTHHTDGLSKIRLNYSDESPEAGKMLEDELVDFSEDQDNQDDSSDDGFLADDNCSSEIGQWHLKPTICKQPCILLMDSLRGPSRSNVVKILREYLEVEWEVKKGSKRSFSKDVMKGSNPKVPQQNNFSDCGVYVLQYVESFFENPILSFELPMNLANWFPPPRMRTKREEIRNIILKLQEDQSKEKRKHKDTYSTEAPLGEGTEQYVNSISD
SENP1 inh: blocks the human SENP1 SUMO protease catalytic domain; Q9P0U3; recombinant SENP1 catalytic domain, CyPet-SUMO1-YPet FRET cleavage; inhibition, % at 10 µM; 360,000 compounds, 0.21% hits; AID 624204;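 active = inhibition at least 30% at 10 µM, raw YFP signal under a set limit, fluorescence ratio 0.5 to 1.5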;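 also: 0% = enzyme with DMSO and 100% = no enzyme wells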
Target sequence (Q9P0U3 419-644 limits assumed): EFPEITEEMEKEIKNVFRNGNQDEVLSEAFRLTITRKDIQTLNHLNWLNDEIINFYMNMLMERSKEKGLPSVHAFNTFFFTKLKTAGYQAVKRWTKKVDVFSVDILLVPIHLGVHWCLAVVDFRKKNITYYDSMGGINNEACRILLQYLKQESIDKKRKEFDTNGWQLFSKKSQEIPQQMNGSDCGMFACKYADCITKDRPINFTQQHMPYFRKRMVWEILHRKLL
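System: Recombinant human SENP1 catalytic domain, His6-tagged | Incubation: Enzyme reaction for 50 min at room temperature, dark | Medium: Tris pH 8 with BME, BSA, NP40 and catalase | Also added: 25 nM SUMO1 FRET substrate | Compound: 10 µM single point, 0.5% DMSO | Measured by: FRET fluorescence in CFP and YFP emission channels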
SENP8 block-1: blocks human SENP8 cleavage of Nedd8 substrate. recombinant SENP8, Nedd8 substrate fluorescence. inhibition, % at 20 µM. Q96LD8. AID 602440. 360,000 compounds, 0.64% hits; in the data active = inhibition mostly above about 40%, no sharp cut-off; inactive = mostly below about 27%
SENP8 block-2: blocks the human protease SENP8. Q96LD8. purified SENP8, Z-RLRGG-aminoluciferin cleavage, luminescence. inhibition, % at 10 µM. 330,000 compounds, 1.2% hits; in the data active = inhibition above about 50%
SENP8 conf-1: human SENP8 inhibition, confirmed | AID 488912 | 6,200 compounds, 40% hits | Recombinant SENP8, Z-RLRGG-aminoluciferin luminescence, 60 min | shares compounds with SENP7 inh | inhibition, % at 12.5 µM;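 active = mean inhibition across replicates above about 50%, limit read from the data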
SENP6 confirm: human SENP6 inhibition, confirmed | 6,200 compounds, 58% hits | shares compounds with SENP7 inh | inhibition, % at 12.5 µM | recombinant SENP6, Z-RLRGG-aminoluciferin luminescence
SENP7 confirm: confirmation of human SENP7 protease inhibitors; shares compounds with SENP7 inh; inhibition, % at 12.5 µM; 6,200 compounds, 69% hits; recombinant SENP7, Z-RLRGG-aminoluciferin luminescence, 40 min
Casp3 select: inhibits human caspase-3 in SENP selectivity test. shares compounds with SENP7 inh. purified caspase-3, Z-DEVD-aminoluciferin luminescence, 60 min. 6,200 compounds, 60% hits. AID 488918. inhibition, % at 12.5 µM;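 active = mean inhibition above about 50%, limit read from the data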;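 also: plate controls were enzyme with DMSO for no effect and wells without caspase-3 for full effect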
SENP luc ctr: luminescence interference (SENP counter-screen) | 6,200 compounds, 39% hits | shares compounds with SENP7 inh | inhibition, % at 12.5 µM | Pre-incubated SENP8/Z-RLRGG-aminoluciferin, luciferase luminescence interference;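 active = mean inhibition above about 50% when retested at one dose, limit read from the data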;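 also: plate controls were DMSO wells with completed reaction for no effect and substrate without enzyme for full effect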
SENP8 conf-2: confirmation of human SENP8 protease inhibitors | shares compounds with SENP8 block-1 | purified SENP8, Nedd8-AMC/pro-Nedd8 cleavage fluorescence, 30 min | inhibition, % at 25 µM | 1,400 compounds, 15% hits; in the data active = inhibition mostly above about 39%, no sharp cut-off; inactive = mostly below about 34%
Numbers without * were called inactive; · = no result given.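 The calls were made as follows, unless noted: active = mean inhibition above about 50% in the one-dose retest (limit read from the data); inactive = the rest.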

SMILES	SENP7 inh	SENP6 inh	SENP1 inh	SENP8 block-1	SENP8 block-2	SENP8 conf-1	SENP6 confirm	SENP7 confirm	Casp3 select	SENP luc ctr	SENP8 conf-2
COc1ccc(NC(=O)CSc2nc3c(c(-c4cccs4)c2C#N)CN(C)CC3)cc1OC	22.6	68.2*	46.5	51.5*	39.9	-0.7	2.3	4.8	3.5	0.5	1.5
Cc1cccc(C(=O)Oc2ccc(/C=N/O)cc2)c1	2.9	76.2*	1.8	5.0	69.1*	76.6*	73.0*	88.6*	73.9*	73.0*	·
O=c1c(-c2ccc(O)cc2)coc2cc(O)cc(O)c12	-6.9	-1.6	0.2	16.9	-14.4	·	·	·	·	·	·
CCOCC(=O)Nc1nc2ccc(S(C)(=O)=O)cc2s1	3.8	-2.4	0.6	17.2	1.8	·	·	·	·	·	·
COC(=O)c1[nH]c(=O)c2ccccc2c1O	17.1	63.6*	0.7	40.6*	52.5*	-9.1	12.7	-6.7	4.7	-9.8	-31.6
COc1ccc2c(c1)Cc1sc(NC(C)=O)nc1-2	62.4*	80.8*	-1.8	66.7*	72.8*	-8.4	51.6*	75.8*	53.8*	28.9	65.5*
CN(C)c1ccc(NC(=O)Oc2ccccc2)cc1	3.6	75.1*	1.3	43.6*	35.7	63.5*	60.7*	85.4*	81.4*	45.6	10.0
CCC(C)(C)n1nnnc1C(c1ccc2ncccc2c1)N1CCN2CCCC2C1 (centres undefined)	2.7	-7.4	-0.9	5.1	1.4	·	·	·	·	·	·
CCOc1ccc(CNC2CCCCCCC2)cc1OC	-11.3	-20.5	4.1	11.9	-14.4	·	·	·	·	·	·
CN(C)c1ccc(NC(=O)C[n+]2ccccc2)cc1	-12.7	-6.6	5.7	10.5	-0.3	·	·	·	·	·	·
CN(C)c1ccc(/C=N/NC(=O)c2cc(=O)[nH]c3ccccc23)cc1	8.7	-10.1	4.1	14.4	-2.0	·	·	·	·	·	·
Nc1scc2c(C(=O)N/N=C/c3ccc(Cl)cc3)nn(-c3ccccc3)c(=O)c12	9.2	50.1*	9.6	68.6*	24.8	21.1	25.9	18.0	24.2	-3.2	86.4*
c1ccc(-c2n[nH]c(-c3ccccn3)n2)cc1	64.4*	61.3*	-0.4	40.9*	31.8	51.0*	50.9*	85.8*	83.1*	64.3*	11.3
CCN(CC)c1ccc(NC(=O)Nc2ccccc2)cc1	64.8*	83.4*	-0.9	11.7	63.7*	36.1	71.0*	88.1*	76.5*	52.1*	·
CC1=NN(c2ccc(F)cc2)C(=O)C1C(c1cccc(O)c1)c1c(C)[nH]n(-c2ccc(F)cc2)c1=O (centres undefined)	57.8*	23.1	1.9	89.7*	27.2	-17.3	19.4	5.5	-2.5	-1.2	52.3*
O=C(OCC(=O)N1CCCC1)c1cnc(Cl)c(Cl)c1	4.5	-13.3	2.0	7.4	-4.8	·	·	·	·	·	·
CCOc1ccc(N2C(=O)CCC2=O)cc1	0.7	-16.7	-0.3	27.2	-6.7	·	·	·	·	·	·
CCOc1cccc(CNn2cnnc2)c1OCc1ccccc1Cl	3.2	5.3	2.0	23.6	11.1	·	·	·	·	·	·
Cc1c(NC(=O)C(C)OC(=O)c2ccc([N+](=O)[O-])s2)c(=O)n(-c2ccccc2)n1C (centres undefined)	15.3	58.3*	3.2	48.1*	53.9*	47.1	79.4*	28.3	6.8	-16.5	73.0*
CN(C)/C=N/c1sc2c(c1C#N)CCC2	-11.3	-23.1	0.6	17.2	-10.8	·	·	·	·	·	·
Cc1ccc(-c2nc(C)sc2CC(=O)Nc2cccc(C)c2C)cc1	0.8	-1.7	2.2	16.6	0.7	·	·	·	·	·	·
C/C(=N\NC(=O)c1ccccc1O)c1c(O)cc(C)oc1=O	68.8*	81.3*	-3.2	-72.9	61.7*	13.2	6.3	0.8	-3.2	-2.3	·
Cc1cc(C)cc(N=Cc2ccc([N+](=O)[O-])s2)c1	16.6	56.8*	-1.4	75.4*	29.1	14.2	41.2	9.2	-3.8	-3.4	82.6*
c1ccc2c(c1)ncn2-c1cncnc1	·	·	1.5	10.5	·	·	·	·	·	·	·
Nc1c(N2CCOCC2)cc(Cl)c2nonc12	20.6	23.1	5.8	1.5	13.0	·	·	·	·	·	·
SMILES	SENP7 inh	SENP6 inh	SENP1 inh	SENP8 block-1	SENP8 block-2	SENP8 conf-1	SENP6 confirm	SENP7 confirm	Casp3 select	SENP luc ctr	SENP8 conf-2
Cc1cc(-c2ccccc2)nc(N/N=C/c2ccccc2F)n1	6.8	7.7	2.6	-195.9	-6.2	·	·	·	·	·	·
Fc1cccc(-c2cc3nc4c(c(N5CCOCC5)n3n2)CCCC4)c1	5.0	-0.6	1.0	-172.5	-11.7	·	·	·	·	·	·
O=[N+]([O-])c1ccccc1N/N=C/c1c[nH]c2ccccc12	79.1*	81.6*	3.5	41.3*	63.5*	30.7	43.6	95.5*	29.8	7.9	17.3
Oc1cc(NCCN2CCOCC2)cc2cccnc12	64.1*	73.7*	-4.7	64.3*	61.1*	40.5	76.4*	40.4	95.3*	3.7	90.7*
COc1cccc(SCc2noc(C(=O)NCCC(C)C)c2C(=O)NCCC(C)C)c1	-3.0	-13.9	-1.0	10.9	-3.4	·	·	·	·	·	·
Nc1c(C(=O)Nc2ccccc2)nnn1-c1ccc2c(c1)OCCO2	82.3*	84.6*	2.3	20.2	76.3*	85.2*	84.3*	97.1*	81.6*	69.5*	·
O=C(CCc1nc(-c2ccccc2)no1)NC1CCCCCC1	-3.3	-11.5	1.2	22.9	0.8	·	·	·	·	·	·
Cc1ccc(OCc2nc(-c3ccccc3)no2)cc1	31.9	56.3*	1.7	10.1	11.6	16.5	24.2	64.7*	25.9	7.3	·
O=C(N/N=C1\C/C(=N\NC(=O)c2ccncc2)c2ccccc21)c1ccncc1	36.6	84.8*	22.0	98.1*	63.9*	-15.6	42.0	8.6	36.6	7.6	94.7*
Cc1cccc2c1-c1sc(C(=O)Nc3nccs3)cc1CO2	66.9*	39.5	-122.2	-399.4	-1.2	7.6	11.9	20.4	13.0	9.6	·
O=[N+]([O-])c1ccc(C=Nc2ccc(Cl)c([N+](=O)[O-])c2)s1	21.1	50.2*	4.5	75.8*	35.0	4.8	40.2	21.6	4.0	2.6	79.9*
